Legend:
Assay type in all cases: functional
[1] = test system: Amaranthus retroflexus; test: Herbicidal activity against Amaranthus retroflexus assessed as inhibition of fresh weed plant weight at 93.75 g/ha using post-emergence treatment protocol
Outline: (§1)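 Test compounds made up as emulsions by dissolving in 100 µL N,N-dimethylformamide, then adding a little Tween 20 and water. For post-emergence, weed seedlings at one leaf and one stem were sprayed at the same rates as the pre-emergence test. Fresh weight was recorded 15 days after treatment and expressed as percent inhibition versus controls. All treatments were run in triplicate.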

[2] = test system: Amaranthus retroflexus; test: Herbicidal activity against Amaranthus retroflexus assessed as inhibition of fresh weed plant weight at 750 g/ha using post-emergence treatment protocol; outline: as §1
[3] = test system: Brassica rapa subsp. oleifera; test: Herbicidal activity against Brassica rapa subsp. oleifera assessed as inhibition of fresh weed plant weight at 1500 g/ha using post-emergence treatment protocol; outline: as §1
[4] = test system: Echinochloa crus-galli; test: Herbicidal activity against Echinochloa crus-galli (barnyard grass) assessed as inhibition of fresh weed plant weight at 375 g/ha using pre-emergence treatment protocol; outline: as §1
[5] = test system: Echinochloa crus-galli; test: Herbicidal activity against Echinochloa crus-galli (barnyard grass) assessed as inhibition of fresh weed plant weight at 750 g/ha using pre-emergence treatment protocol
[6] = test system: Amaranthus retroflexus; test: Herbicidal activity against Amaranthus retroflexus assessed as inhibition of fresh weed plant weight at 1500 g/ha using pre-emergence treatment protocol
[7] = test system: Digitaria sanguinalis; test: Herbicidal activity against Digitaria sanguinalis (hairy crabgrass) assessed as inhibition of fresh weed plant weight at 93.75 g/ha using pre-emergence treatment protocol
[8] = test system: Amaranthus retroflexus; test: Herbicidal activity against Amaranthus retroflexus assessed as inhibition of fresh weed plant weight at 750 g/ha using pre-emergence treatment protocol; outline: as §1
[9] = test system: Digitaria sanguinalis; test: Herbicidal activity against Digitaria sanguinalis (hairy crabgrass) assessed as inhibition of fresh weed plant weight at 45 g/ha using pre-emergence treatment protocol
[10] = test system: Amaranthus retroflexus; test: Herbicidal activity against Amaranthus retroflexus assessed as inhibition of fresh weed plant weight at 375 g/ha using pre-emergence treatment protocol
[11] = test system: Brassica rapa subsp. oleifera; test: Herbicidal activity against Brassica rapa subsp. oleifera assessed as inhibition of fresh weed plant weight at 1500 g/ha using pre-emergence treatment protocol
[12] = test system: Echinochloa crus-galli; test: Herbicidal activity against Echinochloa crus-galli (barnyard grass) assessed as inhibition of fresh weed plant weight at 750 g/ha using post-emergence treatment protocol; outline: as §1
[13] = test system: Amaranthus retroflexus; test: Herbicidal activity against Amaranthus retroflexus assessed as inhibition of fresh weed plant weight at 45 g/ha using pre-emergence treatment protocol
[14] = test system: Digitaria sanguinalis; test: Herbicidal activity against Digitaria sanguinalis (hairy crabgrass) assessed as inhibition of fresh weed plant weight at 93.75 g/ha using post-emergence treatment protocol; outline: as §1
[15] = test system: Digitaria sanguinalis; test: Herbicidal activity against Digitaria sanguinalis (hairy crabgrass) assessed as inhibition of fresh weed plant weight at 375 g/ha using pre-emergence treatment protocol
[16] = test system: Digitaria sanguinalis; test: Herbicidal activity against Digitaria sanguinalis (hairy crabgrass) assessed as inhibition of fresh weed plant weight at 750 g/ha using post-emergence treatment protocol; outline: as §1
[17] = test system: Digitaria sanguinalis; test: Herbicidal activity against Digitaria sanguinalis (hairy crabgrass) assessed as inhibition of fresh weed plant weight at 187.5 g/ha using post-emergence treatment protocol; outline: as §1
[18] = test system: Amaranthus retroflexus; test: Herbicidal activity against Amaranthus retroflexus assessed as inhibition of fresh weed plant weight at 1500 g/ha using post-emergence treatment protocol; outline: as §1
[19] = test system: Amaranthus retroflexus; test: Herbicidal activity against Amaranthus retroflexus assessed as inhibition of fresh weed plant weight at 187.5 g/ha using post-emergence treatment protocol; outline: as §1
[20] = test system: Amaranthus retroflexus; test: Herbicidal activity against Amaranthus retroflexus assessed as inhibition of fresh weed plant weight at 93.75 g/ha using pre-emergence treatment protocol
[21] = test system: Brassica rapa subsp. oleifera; test: Herbicidal activity against Brassica rapa subsp. oleifera assessed as inhibition of fresh weed plant weight at 93.75 g/ha using pre-emergence treatment protocol
[22] = test system: Amaranthus retroflexus; test: Herbicidal activity against Amaranthus retroflexus assessed as inhibition of fresh weed plant weight at 375 g/ha using post-emergence treatment protocol; outline: as §1
[23] = test system: Brassica rapa subsp. oleifera; test: Herbicidal activity against Brassica rapa subsp. oleifera assessed as inhibition of fresh weed plant weight at 45 g/ha using pre-emergence treatment protocol
[24] = test system: Echinochloa crus-galli; test: Herbicidal activity against Echinochloa crus-galli (barnyard grass) assessed as inhibition of fresh weed plant weight at 187.5 g/ha using post-emergence treatment protocol; outline: as §1
[25] = test system: Brassica rapa subsp. oleifera; test: Herbicidal activity against Brassica rapa subsp. oleifera assessed as inhibition of fresh weed plant weight at 375 g/ha using post-emergence treatment protocol; outline: as §1
[26] = test system: Brassica rapa subsp. oleifera; test: Herbicidal activity against Brassica rapa subsp. oleifera assessed as inhibition of fresh weed plant weight at 750 g/ha using pre-emergence treatment protocol
[27] = test system: Echinochloa crus-galli; test: Herbicidal activity against Echinochloa crus-galli (barnyard grass) assessed as inhibition of fresh weed plant weight at 1500 g/ha using pre-emergence treatment protocol
[28] = test system: Brassica rapa subsp. oleifera; test: Herbicidal activity against Brassica rapa subsp. oleifera assessed as inhibition of fresh weed plant weight at 187.5 g/ha using post-emergence treatment protocol; outline: as §1
[29] = test system: Brassica rapa subsp. oleifera; test: Herbicidal activity against Brassica rapa subsp. oleifera assessed as inhibition of fresh weed plant weight at 187.5 g/ha using pre-emergence treatment protocol
[30] = test system: Echinochloa crus-galli; test: Herbicidal activity against Echinochloa crus-galli (barnyard grass) assessed as inhibition of fresh weed plant weight at 22.5 g/ha using pre-emergence treatment protocol; outline: as §1
[31] = test system: Digitaria sanguinalis; test: Herbicidal activity against Digitaria sanguinalis (hairy crabgrass) assessed as inhibition of fresh weed plant weight at 750 g/ha using pre-emergence treatment protocol
[32] = test system: Brassica rapa subsp. oleifera; test: Herbicidal activity against Brassica rapa subsp. oleifera assessed as inhibition of fresh weed plant weight at 22.5 g/ha using pre-emergence treatment protocol
[33] = test system: Echinochloa crus-galli; test: Herbicidal activity against Echinochloa crus-galli (barnyard grass) assessed as inhibition of fresh weed plant weight at 93.75 g/ha using pre-emergence treatment protocol
[34] = test system: Echinochloa crus-galli; test: Herbicidal activity against Echinochloa crus-galli (barnyard grass) assessed as inhibition of fresh weed plant weight at 1500 g/ha using post-emergence treatment protocol; outline: as §1
[35] = test system: Echinochloa crus-galli; test: Herbicidal activity against Echinochloa crus-galli (barnyard grass) assessed as inhibition of fresh weed plant weight at 45 g/ha using pre-emergence treatment protocol
[36] = test system: Digitaria sanguinalis; test: Herbicidal activity against Digitaria sanguinalis (hairy crabgrass) assessed as inhibition of fresh weed plant weight at 375 g/ha using post-emergence treatment protocol; outline: as §1
[37] = test system: Brassica rapa subsp. oleifera; test: Herbicidal activity against Brassica rapa subsp. oleifera assessed as inhibition of fresh weed plant weight at 93.75 g/ha using post-emergence treatment protocol; outline: as §1
[38] = test system: Digitaria sanguinalis; test: Herbicidal activity against Digitaria sanguinalis (hairy crabgrass) assessed as inhibition of fresh weed plant weight at 1500 g/ha using post-emergence treatment protocol; outline: as §1
[39] = test system: Brassica rapa subsp. oleifera; test: Herbicidal activity against Brassica rapa subsp. oleifera assessed as inhibition of fresh weed plant weight at 375 g/ha using pre-emergence treatment protocol
[40] = test system: Brassica rapa subsp. oleifera; test: Herbicidal activity against Brassica rapa subsp. oleifera assessed as inhibition of fresh weed plant weight at 750 g/ha using post-emergence treatment protocol; outline: as §1
[41] = test system: Digitaria sanguinalis; test: Herbicidal activity against Digitaria sanguinalis (hairy crabgrass) assessed as inhibition of fresh weed plant weight at 22.5 g/ha using pre-emergence treatment protocol
[42] = test system: Amaranthus retroflexus; test: Herbicidal activity against Amaranthus retroflexus assessed as inhibition of fresh weed plant weight at 187.5 g/ha using pre-emergence treatment protocol
[43] = test system: Digitaria sanguinalis; test: Herbicidal activity against Digitaria sanguinalis (hairy crabgrass) assessed as inhibition of fresh weed plant weight at 1500 g/ha using pre-emergence treatment protocol
[44] = test system: Echinochloa crus-galli; test: Herbicidal activity against Echinochloa crus-galli (barnyard grass) assessed as inhibition of fresh weed plant weight at 93.75 g/ha using post-emergence treatment protocol; outline: as §1
[45] = test system: Echinochloa crus-galli; test: Herbicidal activity against Echinochloa crus-galli (barnyard grass) assessed as inhibition of fresh weed plant weight at 375 g/ha using post-emergence treatment protocol; outline: as §1
[46] = test system: Digitaria sanguinalis; test: Herbicidal activity against Digitaria sanguinalis (hairy crabgrass) assessed as inhibition of fresh weed plant weight at 187.5 g/ha using pre-emergence treatment protocol
[47] = test system: Echinochloa crus-galli; test: Herbicidal activity against Echinochloa crus-galli (barnyard grass) assessed as inhibition of fresh weed plant weight at 187.5 g/ha using pre-emergence treatment protocol; outline: as §1
[48] = test system: Amaranthus retroflexus; test: Herbicidal activity against Amaranthus retroflexus assessed as inhibition of fresh weed plant weight at 22.5 g/ha using pre-emergence treatment protocol

C=CCN1C(=O)COc2cc(F)c(-n3nnc4c(cnn4CC=C)c3=O)cc21
inhibition at 93.75 g/ha [1]: 19%
inhibition at 750 g/ha [2]: 85.1%
inhibition at 1500 g/ha [3]: 100%
inhibition at 375 g/ha [4]: 47.4%
inhibition at 750 g/ha [5]: 89.2%
inhibition at 1500 g/ha [6]: 100%
inhibition at 93.75 g/ha [7]: 20.4%
inhibition at 750 g/ha [8]: 100%
inhibition at 45 g/ha [9]: 17.1%
inhibition at 375 g/ha [10]: 100%
inhibition at 1500 g/ha [11]: 100%
inhibition at 750 g/ha [12]: 49.9%
inhibition at 45 g/ha [13]: 82.8%
inhibition at 93.75 g/ha [14]: 0%
inhibition at 375 g/ha [15]: 51%
inhibition at 750 g/ha [16]: 4.2%
inhibition at 187.5 g/ha [17]: 0%
inhibition at 1500 g/ha [18]: 100%
inhibition at 187.5 g/ha [19]: 30.6%
inhibition at 93.75 g/ha [20]: 100%
inhibition at 93.75 g/ha [21]: 60.4%
inhibition at 375 g/ha [22]: 53.7%
inhibition at 45 g/ha [23]: 40.7%
inhibition at 187.5 g/ha [24]: 14.2%
inhibition at 375 g/ha [25]: 95.3%
inhibition at 750 g/ha [26]: 100%
inhibition at 1500 g/ha [27]: 96.5%
inhibition at 187.5 g/ha [28]: 55.6%
inhibition at 187.5 g/ha [29]: 93.3%
inhibition at 22.5 g/ha [30]: 5.4%
inhibition at 750 g/ha [31]: 67.4%
inhibition at 22.5 g/ha [32]: 12.7%
inhibition at 93.75 g/ha [33]: 10%
inhibition at 1500 g/ha [34]: 89.3%
inhibition at 45 g/ha [35]: 7.4%
inhibition at 375 g/ha [36]: 0%
inhibition at 93.75 g/ha [37]: 19.6%
inhibition at 1500 g/ha [38]: 31.2%
inhibition at 375 g/ha [39]: 100%
inhibition at 750 g/ha [40]: 100%
inhibition at 22.5 g/ha [41]: 4.9%
inhibition at 187.5 g/ha [42]: 100%
inhibition at 1500 g/ha [43]: 92.3%
inhibition at 93.75 g/ha [44]: 0.2%
inhibition at 375 g/ha [45]: 23.2%
inhibition at 187.5 g/ha [46]: 26.5%
inhibition at 187.5 g/ha [47]: 34.4%
inhibition at 22.5 g/ha [48]: 3.4%

— ChEMBL document CHEMBL3044834, “Novel protoporphyrinogen oxidase inhibitors: 3H-pyrazolo[3,4-d][1,2,3]triazin-4-one derivatives” (J Agric Food Chem, 2008)
